Data reported in ChEMBL document CHEMBL1773023, “Potent and selective phosphopeptide mimetic prodrugs targeted to the Src homology 2 (SH2) domain of signal transducer and activator of transcription 3” (J Med Chem, 2011).
Activity calls are given as the source filed them. The rule behind the calls is not given here.

Experiments:
[1] = target: T1, Signal transducer and activator of transcription 3 (Homo sapiens, UniProt P40763); assay: Binding affinity to SH2 domain of Stat3 by fluorescence polarization assay
Method in brief: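 Recombinant Stat3, expressed and purified, tested against phosphopeptides and peptidomimetics in a fluorescence polarization competition assay. Affinity is reported as an inhibition constant (K_I).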

[2] = target: RAC-alpha serine/threonine-protein kinase (Homo sapiens) (UniProt P31749); assay: Inhibition of EGF-induced Akt phosphorylation at Ser473 in human MDA-MB-468 cells at 5 uM treated 1.5 hrs before EGF challenge measured after 30 mins by Western blotting; assay type: cell-based
Method in brief: (§1)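 MDA-MB-468 cells pretreated 1.5 h with prodrug (5 μM), then EGF 100 ng/mL for 30 min; lysates split onto three PVDF blots probed for phospho/total Stat3, pSer473/total Akt, and phospho/total Stat5.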

[3] = system: MDA-MB-468; assay: Selectivity ratio of inhibition of IFNgamma-induced Stat1 phosphorylation at Tyr701 to inhibition of EGF-induced SH2 domain of Stat3 phosphorylation at Tyr705 in human MDA-MB-468 cells; assay type: cell-based
[4] = target: T1, Signal transducer and activator of transcription 3; assay: Inhibition of SH2 domain of Stat3 constitutive phosphorylation at Tyr705 in human MDA-MB-468 cells at 0.5 uM after 2 hrs by Western blotting; assay type: cell-based
Method in brief: (§2)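 MDA-MB-468 cells (4×10^5/well, DMEM 10% FCS, overnight) given prodrug from freshly made 10 mM DMSO stock for 2 h. Lysates in Hepes pH 7.4 Triton buffer with phosphatase/protease inhibitors; 12 μg protein on 8% SDS-PAGE, PVDF, probed for pStat3 Y705 by ECL, then stripped and reprobed for total Stat3.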

[5] = target: T2, Signal transducer and activator of transcription 1-alpha/beta (Homo sapiens) (UniProt P42224); assay: Inhibition of IFN-gamma-induced Stat1 phosphorylation at Tyr701 in human MDA-MB-468 cells treated 1.5 hrs before IFN-gamma challenge measured after 30 mins by Western blotting; assay type: cell-based
T2 sequence (whole entry): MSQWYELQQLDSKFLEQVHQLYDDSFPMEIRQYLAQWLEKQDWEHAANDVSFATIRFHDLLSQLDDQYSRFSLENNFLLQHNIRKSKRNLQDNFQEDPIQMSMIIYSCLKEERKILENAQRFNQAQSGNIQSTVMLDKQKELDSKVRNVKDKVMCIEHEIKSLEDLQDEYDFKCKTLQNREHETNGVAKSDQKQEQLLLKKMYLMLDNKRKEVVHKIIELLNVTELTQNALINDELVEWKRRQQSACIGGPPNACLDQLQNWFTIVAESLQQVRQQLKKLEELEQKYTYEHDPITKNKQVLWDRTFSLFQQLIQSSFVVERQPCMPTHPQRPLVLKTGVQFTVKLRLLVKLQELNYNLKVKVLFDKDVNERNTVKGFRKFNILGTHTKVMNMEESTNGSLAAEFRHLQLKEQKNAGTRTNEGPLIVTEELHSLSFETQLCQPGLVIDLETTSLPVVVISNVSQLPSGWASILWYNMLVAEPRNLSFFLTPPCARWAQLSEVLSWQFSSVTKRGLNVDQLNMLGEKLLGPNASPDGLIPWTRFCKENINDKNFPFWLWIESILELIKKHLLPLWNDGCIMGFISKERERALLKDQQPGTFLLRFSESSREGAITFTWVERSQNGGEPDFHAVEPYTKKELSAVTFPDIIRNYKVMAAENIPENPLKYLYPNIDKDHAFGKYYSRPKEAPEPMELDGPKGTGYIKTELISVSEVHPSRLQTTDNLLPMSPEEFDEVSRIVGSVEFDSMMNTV
Method in brief: (§3)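 MDA-MB-468 cells exposed to rising prodrug concentrations for 1.5 h, then interferon γ 25 ng/mL for 30 min; Western blot for pTyr701 and total Stat1.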

[6] = target: T3, Signal transducer and activator of transcription 5A (Homo sapiens) (UniProt P42229); assay: Inhibition of EGF-induced SH2 domain of Stat5 phosphorylation at Tyr694 in human MDA-MB-468 cells at 5 uM treated 1.5 hrs before EGF challenge measured after 30 mins by Western blotting; assay type: cell-based; method in brief: as §1
T3 sequence (whole entry): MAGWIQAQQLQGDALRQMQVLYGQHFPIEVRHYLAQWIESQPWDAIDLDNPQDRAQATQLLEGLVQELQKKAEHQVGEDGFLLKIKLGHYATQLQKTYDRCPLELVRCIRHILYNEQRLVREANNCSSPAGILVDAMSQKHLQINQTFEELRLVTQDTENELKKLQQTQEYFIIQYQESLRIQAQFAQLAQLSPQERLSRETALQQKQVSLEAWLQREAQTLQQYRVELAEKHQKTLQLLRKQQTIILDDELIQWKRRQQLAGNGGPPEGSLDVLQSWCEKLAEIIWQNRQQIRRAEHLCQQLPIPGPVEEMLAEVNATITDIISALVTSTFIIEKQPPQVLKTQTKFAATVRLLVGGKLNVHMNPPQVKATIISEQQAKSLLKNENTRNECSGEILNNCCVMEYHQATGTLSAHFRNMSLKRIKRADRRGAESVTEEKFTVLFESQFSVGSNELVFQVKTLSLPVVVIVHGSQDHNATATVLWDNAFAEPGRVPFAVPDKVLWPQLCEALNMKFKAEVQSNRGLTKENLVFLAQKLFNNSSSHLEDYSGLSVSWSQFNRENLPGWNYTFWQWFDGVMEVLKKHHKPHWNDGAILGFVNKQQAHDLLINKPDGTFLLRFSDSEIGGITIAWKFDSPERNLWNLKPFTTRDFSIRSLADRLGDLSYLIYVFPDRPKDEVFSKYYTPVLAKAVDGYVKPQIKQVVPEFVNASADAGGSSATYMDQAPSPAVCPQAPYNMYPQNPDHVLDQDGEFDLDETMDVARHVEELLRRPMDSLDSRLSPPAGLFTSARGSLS

[7] = target: T1, Signal transducer and activator of transcription 3; assay: Inhibition of SH2 domain of Stat3 constitutive phosphorylation at Tyr705 in human MDA-MB-468 cells at 5 uM after 8 hrs by Western blotting; assay type: cell-based
Method in brief: (§4)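 MDA-MB-468 cells given a single 5 μM prodrug dose and harvested at set times; pTyr705 and total Stat3 by Western blot of 12 μg lysate protein on 8% SDS-PAGE.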

[8] = system: A549; assay: Cytotoxicity against human A549 cells assessed as cell growth inhibition at 5 to 10 uM after 72 hrs by MTT assay; assay type: functional
Method in brief: (§5)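 Cell lines with constitutive Stat3 phosphorylation (melanoma, NSCLC) exposed to prodrug at 5–10 μM. Percent growth inhibition recorded.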

[9] = target: T1, Signal transducer and activator of transcription 3; assay: Inhibition of EGF-induced SH2 domain of Stat3 phosphorylation at Tyr705 in human MDA-MB-468 cells at 5 uM treated 1.5 hrs before EGF challenge measured after 30 mins by Western blotting; assay type: cell-based; method in brief: as §1
[10] = Cytotoxicity against human H1299 cells assessed as cell growth inhibition at 5 to 10 uM after 72 hrs by MTT assay; assay type: functional, NCI-H1299; method in brief: as §5
[11] = Cytotoxicity against human NCI-H528 cells assessed as cell growth inhibition at 5 to 10 uM after 72 hrs by MTT assay; assay type: functional; method in brief: as §5
[12] = system: NCI-H520; assay: Cytotoxicity against human NCI-H520 cells assessed as cell growth inhibition at 5 to 10 uM after 72 hrs by MTT assay; assay type: functional; method in brief: as §5
[13] = system: MeWo; assay: Cytotoxicity against human MeWo cells assessed as cell growth inhibition at 5 to 10 uM after 72 hrs by MTT assay; assay type: functional; method in brief: as §5
[14] = system: A-375; assay: Cytotoxicity against human A375 cells assessed as cell growth inhibition at 5 to 10 uM after 72 hrs by MTT assay; assay type: functional; method in brief: as §5
[15] = target: T1, Signal transducer and activator of transcription 3; assay: Inhibition of SH2 domain of Stat3 constitutive phosphorylation at Tyr705 in human MDA-MB-468 cells at 5 uM after 30 mins by Western blotting; assay type: cell-based; method in brief: as §4
[16] = target: T1, Signal transducer and activator of transcription 3; assay: Inhibition of SH2 domain of Stat3 constitutive phosphorylation at Tyr705 in human MDA-MB-468 cells at 5 uM after 16 hrs by Western blotting; assay type: cell-based; method in brief: as §4
[17] = target: T1, Signal transducer and activator of transcription 3; assay: Inhibition of SH2 domain of Stat3 constitutive phosphorylation at Tyr705 in human MDA-MB-468 cells at 5 uM after 4 hrs by Western blotting; assay type: cell-based; method in brief: as §4
[18] = Cytotoxicity against human NCI-H1819 cells assessed as cell growth inhibition at 5 to 10 uM after 72 hrs by MTT assay; assay type: functional; method in brief: as §5
[19] = target: Focal adhesion kinase 1 (Homo sapiens) (UniProt Q05397); assay: Inhibition of constitutive FAK phosphorylation at Tyr861 in human MDA-MB-468 cells at 5 uM measured after 2 hrs by Western blotting
[20] = target: T2, Signal transducer and activator of transcription 1-alpha/beta (Homo sapiens); assay: Inhibition of IFN-gamma-induced Stat1 phosphorylation at Tyr701 in human MDA-MB-468 cells at 5 uM treated 1.5 hrs before IFN-gamma challenge measured after 30 mins by Western blotting; assay type: cell-based; method in brief: as §3
[21] = target: T1, Signal transducer and activator of transcription 3; assay: Inhibition of SH2 domain of Stat3 constitutive phosphorylation at Tyr705 in human MDA-MB-468 cells after 2 hrs by Western blotting; assay type: cell-based; method in brief: as §2
[22] = target: T1, Signal transducer and activator of transcription 3; assay: Inhibition of SH2 domain of Stat3 constitutive phosphorylation at Tyr705 in human MDA-MB-468 cells at 0.1 uM after 2 hrs by Western blotting; assay type: cell-based; method in brief: as §2

T1 sequence (P40763 whole entry, the tested form may be a part): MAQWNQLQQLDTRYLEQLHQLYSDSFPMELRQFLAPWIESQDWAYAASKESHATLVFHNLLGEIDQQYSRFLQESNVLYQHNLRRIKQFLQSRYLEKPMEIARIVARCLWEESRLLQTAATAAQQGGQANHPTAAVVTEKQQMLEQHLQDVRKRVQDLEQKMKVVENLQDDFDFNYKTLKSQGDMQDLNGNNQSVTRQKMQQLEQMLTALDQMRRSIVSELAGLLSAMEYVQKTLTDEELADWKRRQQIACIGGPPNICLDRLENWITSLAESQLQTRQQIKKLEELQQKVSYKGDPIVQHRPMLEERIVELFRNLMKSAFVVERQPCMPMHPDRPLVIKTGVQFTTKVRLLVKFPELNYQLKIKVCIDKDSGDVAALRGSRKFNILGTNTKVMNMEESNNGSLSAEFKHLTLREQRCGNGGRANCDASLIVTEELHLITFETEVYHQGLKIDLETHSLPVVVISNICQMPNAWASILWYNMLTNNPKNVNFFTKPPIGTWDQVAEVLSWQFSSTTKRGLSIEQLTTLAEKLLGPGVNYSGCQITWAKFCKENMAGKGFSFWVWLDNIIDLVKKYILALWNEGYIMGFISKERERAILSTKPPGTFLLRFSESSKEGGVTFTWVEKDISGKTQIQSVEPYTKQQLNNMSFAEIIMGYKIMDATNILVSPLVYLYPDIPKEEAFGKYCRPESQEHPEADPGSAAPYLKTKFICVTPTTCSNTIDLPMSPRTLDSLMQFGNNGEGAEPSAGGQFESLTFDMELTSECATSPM
Sequence of Focal adhesion kinase 1 (Homo sapiens) (Q05397 2-1052 limits assumed): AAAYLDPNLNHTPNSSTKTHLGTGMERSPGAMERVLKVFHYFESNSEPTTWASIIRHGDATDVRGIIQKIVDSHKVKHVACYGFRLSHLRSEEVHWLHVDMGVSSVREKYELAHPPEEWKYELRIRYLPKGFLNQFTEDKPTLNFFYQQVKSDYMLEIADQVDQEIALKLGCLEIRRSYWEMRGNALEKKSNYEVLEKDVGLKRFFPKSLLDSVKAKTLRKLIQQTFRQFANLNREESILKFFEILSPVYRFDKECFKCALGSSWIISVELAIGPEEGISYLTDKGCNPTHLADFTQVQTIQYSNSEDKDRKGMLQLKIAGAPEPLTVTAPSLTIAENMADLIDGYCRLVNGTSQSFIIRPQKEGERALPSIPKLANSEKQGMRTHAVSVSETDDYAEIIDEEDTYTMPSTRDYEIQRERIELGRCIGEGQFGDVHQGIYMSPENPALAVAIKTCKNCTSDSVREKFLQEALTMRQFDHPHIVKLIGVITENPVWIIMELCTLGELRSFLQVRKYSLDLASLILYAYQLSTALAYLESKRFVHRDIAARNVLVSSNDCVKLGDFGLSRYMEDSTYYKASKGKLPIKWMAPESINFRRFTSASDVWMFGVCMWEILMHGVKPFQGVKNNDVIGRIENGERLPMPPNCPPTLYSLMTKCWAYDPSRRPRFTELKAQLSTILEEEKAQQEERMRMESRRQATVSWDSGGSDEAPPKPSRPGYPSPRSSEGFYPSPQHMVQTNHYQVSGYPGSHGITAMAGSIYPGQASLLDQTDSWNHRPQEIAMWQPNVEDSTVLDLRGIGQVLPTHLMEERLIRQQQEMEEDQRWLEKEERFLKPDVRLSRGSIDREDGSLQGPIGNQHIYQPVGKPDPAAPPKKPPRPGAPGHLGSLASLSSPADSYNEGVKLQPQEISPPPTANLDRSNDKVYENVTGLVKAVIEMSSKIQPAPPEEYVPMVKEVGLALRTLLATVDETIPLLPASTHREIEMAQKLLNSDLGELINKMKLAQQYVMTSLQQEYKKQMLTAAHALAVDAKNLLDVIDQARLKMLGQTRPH
Sequence of RAC-alpha serine/threonine-protein kinase (Homo sapiens) (P31749 whole entry): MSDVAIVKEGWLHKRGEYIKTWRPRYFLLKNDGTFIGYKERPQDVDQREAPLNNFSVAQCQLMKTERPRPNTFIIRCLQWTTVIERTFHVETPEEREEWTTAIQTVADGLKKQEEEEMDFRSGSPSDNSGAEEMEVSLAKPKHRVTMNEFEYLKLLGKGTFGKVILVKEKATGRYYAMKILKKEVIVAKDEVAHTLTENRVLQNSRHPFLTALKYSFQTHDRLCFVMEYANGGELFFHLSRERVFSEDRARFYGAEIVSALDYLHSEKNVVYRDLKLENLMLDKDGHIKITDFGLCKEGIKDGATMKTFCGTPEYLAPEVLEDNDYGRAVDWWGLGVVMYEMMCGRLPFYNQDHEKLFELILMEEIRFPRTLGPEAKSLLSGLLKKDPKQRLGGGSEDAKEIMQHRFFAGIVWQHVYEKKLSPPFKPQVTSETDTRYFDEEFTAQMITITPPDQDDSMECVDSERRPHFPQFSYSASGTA

CCCC[C@H](NC(=O)/C=C/c1ccc(OP(=O)(O)O)cc1)C(=O)N1C[C@H]2C[C@H]2[C@H]1C(=O)N[C@@H](CCC(N)=O)C(=O)NCc1ccccc1
Ki [1]: 0.048 µM

C/C(=C\C(=O)N[C@@H](CC(C)C)C(=O)N1C[C@H]2C[C@H]2[C@H]1C(=O)NCCOC(N)=O)c1ccc(OP(=O)(O)O)cc1
Ki [1]: 0.193 µM

C/C(=C\C(=O)N[C@@H](CC(C)C)C(=O)N1C[C@H]2C[C@H]2[C@H]1C(=O)NCCNC(N)=O)c1ccc(OP(=O)(O)O)cc1
Ki [1]: 0.039 µM

C/C(=C\C(=O)N[C@@H](CC(C)C)C(=O)N1C[C@H]2C[C@H]2[C@H]1C(=O)N[C@@H](CCC(N)=O)C(=O)NCc1ccccc1)c1ccc(OP(=O)(O)O)cc1
Ki [1]: 0.043 µM

C/C(=C\C(=O)N[C@H]1CCc2cccc3c2N(C1=O)[C@H](C(=O)N[C@@H](CCC(N)=O)C(=O)NCc1ccccc1)C3)c1ccc(OP(=O)(O)O)cc1
Ki [1]: 0.057 µM

CCCC[C@H](NC(=O)/C=C(\C)c1ccc(C(F)(F)P(=O)(OCOC(=O)C(C)(C)C)OCOC(=O)C(C)(C)C)cc1)C(=O)N1C[C@H]2C[C@H]2[C@H]1C(=O)N[C@@H](CCC(N)=O)C(C)OCc1ccccc1 (stereo not given in full)
inhibition [2]: inactive | Ratio [3]: 10 | inhibition [4]: Active | inhibition [5]: Dose-dependent effect | inhibition [6]: inactive | inhibition [7]: Active | growth inhibition (GI) [8]: <20% | inhibition [9]: Active | growth inhibition (GI) [10]: <20% | growth inhibition (GI) [11]: <20% | growth inhibition (GI) [12]: <20% | growth inhibition (GI) [13]: <20% | growth inhibition (GI) [14]: <20% | inhibition [15]: Active | inhibition [16]: inactive | inhibition [17]: Active | growth inhibition (GI) [18]: <20% | inhibition [19]: inactive | inhibition [20]: Active

CC(C)(C)C(=O)OCOP(=O)(OCOC(=O)C(C)(C)C)C(F)(F)c1ccc(/C=C/C(=O)N[C@H]2CCc3cccc4c3N(C2=O)[C@H](C(=O)N[C@@H](CCC(N)=O)C(=O)NCc2ccccc2)C4)cc1
inhibition [21]: Dose-dependent effect

C[C@H](CCC(N)=O)NC(=O)[C@@H]1Cc2cccc3c2N1C(=O)[C@@H](NC(=O)/C=C/c1ccc(C(F)(F)P(=O)(OCOC(=O)C(C)(C)C)OCOC(=O)C(C)(C)C)cc1)CC3
inhibition [4]: Active | inhibition [22]: Active

C/C(=C\C(=O)N[C@H]1CCc2cccc3c2N(C1=O)[C@H](C(=O)N[C@H](C)CCC(N)=O)C3)c1ccc(OP(=O)(O)O)cc1
Ki [1]: 0.105 µM

CCCC[C@H](NC(=O)/C=C(\C)c1ccc(OP(=O)(O)O)cc1)C(=O)N1C[C@H]2C[C@H]2[C@H]1C(=O)N[C@@H](CCC(N)=O)C(=O)NCc1ccccc1
Ki [1]: 0.033 µM

CCCC[C@H](NC(=O)/C=C(\C)c1ccc(OP(=O)(O)O)cc1)C(=O)N1C[C@H]2C[C@H]2[C@H]1C(=O)N[C@H](C)CCC(N)=O
Ki [1]: 0.066 µM
